The subject of assay [1] is CCRF-CEM. Briefly: Cell cycle arrest in human CEM cells assessed as accumulation at G2/M phase using propidium iodide staining at IC50 concentration after 24 hrs by flow cytometry. Type of assay: functional.
The subject of assay [2] is CCRF-CEM. The assay can be described thus: Cell cycle arrest in human CEM cells assessed as accumulation at S phase using propidium iodide staining at IC50 concentration after 24 hrs by flow cytometry. Type of assay: functional. A general note: In flow cytometry, cells or beads pass a laser one at a time.
The test system of assay [3] is CCRF-CEM. Briefly: Induction of mitotic arrest in human CEM cells assessed as pH3Ser10 positive cells at 5 times IC50 concentration after 24 hrs by flow cytometry. Type of assay: functional.
The subject of assay [4] is CCRF-CEM. The assay can be described thus: Inhibition of DNA synthesis in human CEM cells assessed as BrDU incorporation using propidium iodide staining at 5 times IC50 concentration after 24 hrs by flow cytometry. Type of assay: functional. Details: scale not given: the % may be the effect or the level left. Put shortly:
(§1)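 CEM cells exposed at 1× and 5× IC50 for 3, 6, 9 and 24 h, then pulsed with BrdU for 30 min at 37 °C. Cells fixed overnight in ice-cold 70% ethanol and DNA denatured in 2 M HCl for 30 min. Neutralised with 0.1 M sodium borate, then stained with anti-BrdU antibody, FITC secondary, and propidium iodide/RNase. Read by flow cytometry at 488 nm.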

For assay [5], the system named is CCRF-CEM. Briefly: Cell cycle arrest in human CEM cells assessed as accumulation at G0/G1 phase using propidium iodide staining at IC50 concentration after 24 hrs by flow cytometry. Type of assay: functional.
The test system of another assay is A549. The assay can be described thus: Cytotoxicity against human A549 cells after 72 hrs by MTT assay. Type of assay: functional, cell-based. The method in brief: (§2)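 Cells seeded at 2500–30,000 per well by cell type and pre-incubated 24 h at 37 °C, 5% CO2. Compounds dissolved in 10% DMSO, added as four-fold dilutions at time zero, tested in quadruplicate. Exposure 72 h at 37 °C, 5% CO2, 100% humidity. MTT then added for 1–4 h, formazan dissolved overnight at 37 °C, OD read at 540 nm. IC50 taken from dose-response curves relative to control wells.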

The subject of assay [6] is CCRF-CEM. The assay can be described thus: Inhibition of RNA synthesis in human CEM cells assessed as BrU incorporation using propidium iodide staining at 5 times IC50 concentration after 24 hrs by flow cytometry. It is filed as functional. Details: scale not given: the % may be the effect or the level left. Put shortly:
(§3)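 RNA synthesis measured by flow cytometry of incorporated 5-bromouridine, detected with a cross-reacting anti-BrdU antibody. CEM cells exposed at 1× and 5× IC50 for 3, 6, 9 and 24 h and pulsed for 30 min at 37 °C before harvest. Fixed 15 min in 1% paraformaldehyde/0.05% NP-40 in PBS and stored at 4 °C at least overnight. Stained with primary and FITC secondary antibodies, 30 min each at room temperature.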

For assay [7], the system named is K562. Briefly: Cytotoxicity against human paclitaxel-resistant K562 cells after 72 hrs by MTT assay. It is filed as functional, cell-based. The method in brief: as §2
A general note: Tetrazolium assays rely on reduction of a dye to a coloured formazan, in cell work by metabolically active cells.

Assay [8] concerns CCRF-CEM. The assay can be described thus: Inhibition of DNA synthesis in human CEM cells assessed as BrDU incorporation using propidium iodide staining at IC50 concentration after 24 hrs by flow cytometry. It is filed as functional. Also on record: scale not given: the % may be the effect or the level left. The method in brief: as §1
The test system of assay [9] is CCRF-CEM. Briefly: Inhibition of RNA synthesis in human CEM cells assessed as BrU incorporation using propidium iodide staining at IC50 concentration after 24 hrs by flow cytometry. Type of assay: functional. Details: scale not given: the % may be the effect or the level left. Put shortly: as §3
Assay [10] deals with CCRF-CEM. Briefly: Induction of apoptosis in human CEM cells using propidium iodide staining at IC50 concentration after 24 hrs by flow cytometry. It is filed as functional.
Assay [11] in a line: Cytotoxicity against human CEM-DNR-B cells after 72 hrs by MTT assay. Type of assay: functional, cell-based. The method in brief: as §2
Assay [12] concerns Staphylococcus aureus. The assay can be described thus: Antimicrobial activity against methicillin-resistant Staphylococcus aureus after 24 hrs. It is filed as functional.
Assay [13] concerns K562. Briefly: Cytotoxicity against human K562 cells after 72 hrs by MTT assay. Type of assay: functional, cell-based. Put shortly: as §2
Assay [14] concerns CCRF-CEM. The assay can be described thus: Induction of apoptosis in human CEM cells using propidium iodide staining at 5 times IC50 concentration after 24 hrs by flow cytometry. Type of assay: functional.
The test system of assay [15] is CCRF-CEM. The assay can be described thus: Cytotoxicity against human CEM cells after 72 hrs by MTT assay. Type of assay: functional, cell-based. The method in brief: as §2
Assay [16] relates to CCRF-CEM. The assay can be described thus: Induction of mitotic arrest in human CEM cells assessed as pH3Ser10 positive cells at IC50 concentration after 24 hrs by flow cytometry. Type of assay: functional.
Assay [17] deals with Staphylococcus haemolyticus. Briefly: Antimicrobial activity against Staphylococcus haemolyticus after 24 hrs. It is filed as functional. The method in brief:
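MIC taken as the lowest concentration preventing bacterial growth after 24 h incubation at 37 °C. Strains came from the Czech Collection of Microorganisms or from clinical isolates of hospital patients.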

Assay [18] has as its system Staphylococcus aureus. The assay can be described thus: Antimicrobial activity against Staphylococcus aureus CCM 3953 after 24 hrs. It is filed as functional. The settings on record: CCM 3953, 24 h.
The subject of the next assay is Enterococcus faecalis. Briefly: Antimicrobial activity against Enterococcus faecalis CCM 4224 after 24 hrs. Type of assay: functional. The settings on record: CCM 4224, 24 h.

Converted amounts (≈) assume the structure as drawn.

Results on five compounds are retold here after ChEMBL document CHEMBL1240455, “Synthesis of 5-[alkoxy-(4-nitro-phenyl)-methyl]-uridines and study of their cytotoxic activity” (Eur J Med Chem, 2010).

What is called IC50 is the point on the concentration scale where inhibition reaches its midpoint. In general, MIC refers to the lowest concentration found to suppress growth.

`CCCCCCCCOC(c1ccc([N+](=O)[O-])cc1)c1cn([C@@H]2O[C@H](CO)[C@@H](O)[C@H]2O)c(=O)[nH]c1=O` (single isomer, unassigned; (+)): the Activity was 9.83% in the assay with CCRF-CEM [1]; 47.81% in the assay with CCRF-CEM [2]; 0.03% in the assay with CCRF-CEM [3]; 6.01% in the assay on CCRF-CEM [4]; 42.36% in the assay with CCRF-CEM [5]; 1.44% in the assay on CCRF-CEM [6]. Further, the Activity is on record as 46.03% with CCRF-CEM [8]; 58.1% with CCRF-CEM [9]; 7% in the assay on CCRF-CEM [10]; 76% in the assay with CCRF-CEM [14]; 2.05% with CCRF-CEM [16]. Also, the IC50 came out at 38.7 µM in the assay with A549 (Homo sapiens, A549, 72 h); 33.1 µM with K562 [7] (Homo sapiens, K562, 72 h); 34.6 µM in [11] (Homo sapiens, 72 h); 15.1 µM in the assay on K562 [13] (Homo sapiens, K562, 72 h); 11.4 µM in the assay on CCRF-CEM [15] (Homo sapiens, CCRF-CEM, 72 h). For the same compound, the minimal inhibitory concentration (MIC) in the assay with Staphylococcus aureus [12] was determined as 100 µM (≈ 50.8 µg/mL); in assay [17], 200 µM (≈ 102 µg/mL); with Staphylococcus aureus [18], 100 µM (≈ 50.8 µg/mL); against Enterococcus faecalis, 200 µM (≈ 102 µg/mL).
For `CCCCCCOC(c1ccc([N+](=O)[O-])cc1)c1cn([C@@H]2O[C@H](CO)[C@@H](O)[C@H]2O)c(=O)[nH]c1=O` (single isomer, unassigned; (-)), the half-inhibitory concentration (IC50) stood at 156 µM in the assay on A549 (a549); 137 µM in the assay on K562 [7] (k562); 146 µM in [11]; 64.5 µM in the assay with K562 [13] (k562); 45.5 µM with CCRF-CEM [15] (ccrf-cem).
With `CCCCCCCCCOC(c1ccc([N+](=O)[O-])cc1)c1cn([C@@H]2O[C@H](CO)[C@@H](O)[C@H]2O)c(=O)[nH]c1=O` (single isomer, unassigned; (-)), the Activity is recorded as 8.83% in the assay on CCRF-CEM [1]; 47.79% with CCRF-CEM [2]; 0.04% in the assay with CCRF-CEM [3]; 0.95% with CCRF-CEM [4]; 43.38% in the assay on CCRF-CEM [5]; 1.9% in the assay on CCRF-CEM [6]. Besides, the Activity is 47.38% in the assay on CCRF-CEM [8], 57.26% in the assay on CCRF-CEM [9] and 1.74% in the assay on CCRF-CEM [16]. For the same compound, the IC50 was determined as 29.1 µM with A549 (a549); 23.9 µM in the assay with K562 [7] (k562); 33.8 µM in assay [11]; 13 µM in the assay on K562 [13] (k562); 10 µM with CCRF-CEM [15] (ccrf-cem).
Consider `CCCCCCCOC(c1ccc([N+](=O)[O-])cc1)c1cn([C@@H]2O[C@H](CO)[C@@H](O)[C@H]2O)c(=O)[nH]c1=O` (stereo in doubt; (+)7g), for which the concentration for half-maximal inhibition (IC50) in the assay with A549 (Homo sapiens, A549, 72 h) amounted to 39.8 µM; with K562 [7] (Homo sapiens, K562, 72 h), 42.8 µM; in assay [11] (Homo sapiens, 72 h), 104 µM; in the assay on K562 [13] (Homo sapiens, K562, 72 h), 33.6 µM; in the assay on CCRF-CEM [15] (ccrf-cem), 12.8 µM.
As to `CCCCCCOC(c1ccc([N+](=O)[O-])cc1)c1cn([C@@H]2O[C@H](CO)[C@@H](O)[C@H]2O)c(=O)[nH]c1=O` (stereo in doubt; (+)-7f), the IC50 with A549 (Homo sapiens, A549, 72 h) was determined as 121 µM; in the assay on K562 [7] (Homo sapiens, K562, 72 h), 141 µM; in assay [11] (Homo sapiens, 72 h), 131 µM; in the assay on K562 [13] (Homo sapiens, K562, 72 h), 58.4 µM; in the assay with CCRF-CEM [15] (Homo sapiens, CCRF-CEM, 72 h), 39.8 µM.
